Assay [1] relates to P388. Briefly: Antitumor activity in mice against leukemia P388 cells at 1.3 uM/kg was expressed as ratio of average survival time. Format: functional, Mus musculus.
In assay [2] the test system is L1210. Briefly: Inhibition of incorporation of tritiated thymidine in the DNA of actively growing L1210 cells. Format: functional, cell-based. The settings on record: Mus musculus. In a few lines:
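Actively growing L1210 cells are exposed to the drug, dissolved first in Me₂SO (final Me₂SO 1%). Incorporation of tritiated thymidine into DNA or tritiated uridine into RNA is measured. IC₅₀ is the concentration giving 50% reduction in incorporation.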

For assay [3], the system named is P388. Briefly: Antitumor activity in mice against leukemia P388 cells at 0.85 uM/kg was expressed as ratio of average survival time. The format is functional, Mus musculus. In a few lines:
(§1)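 Mice bearing P388 leukemia were tested under NCI protocols, with doses given in µmol/kg. Toxicity was evaluated on day 5. Efficacy is reported as T/C, the mean survival time of treated mice divided by that of untreated controls, ×100. Values are usually the average of two tests. A T/C above 120 was taken as activity.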

The subject of assay [4] is B16. Briefly: Antitumor activity in mice against melanoma B16 cells at 1.1 uM/kg. The format is functional, Mus musculus. In a few lines: (§2)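 Mouse survival assay run under NCI protocols. Activity is expressed as T/C: average survival time of treated mice over untreated mice × 100. Values are usually the average of two tests. Toxicity is evaluated on day 5. A T/C above 120 is taken as activity.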

Assay [5] has as its system B16. Briefly: Antitumor activity in mice against melanoma B16 cells at 2.2 uM/kg was expressed as ratio of average survival time. Format: functional, Mus musculus.
Assay [6] relates to P388. Briefly: Antitumor activity in mice against leukemia P388 cells at 3.4 uM/kg. The format is functional, Mus musculus. The method, boiled down:
as §2

The test system of assay [7] is B16. Briefly: Antitumor activity in mice against melanoma B16 cells at 2.2 uM/kg. Format: functional, Mus musculus. In a few lines:
as §2

Assay [8] concerns P388. Briefly: Antitumor activity in mice against leukemia P388 cells at 0.43 survival time. Format: functional, Mus musculus. The method, boiled down: as §1
Assay [9] deals with P388. Briefly: Antitumor activity in mice against leukemia P388 cells at 1.7 uM/kg. Format: functional, Mus musculus. The method, boiled down:
as §2

The test system of assay [10] is P388. Briefly: Antitumor activity in mice against leukemia P388 cells at 3.4 uM/kg was expressed as ratio average survival time. The format is functional, Mus musculus. In a few lines:
as §1

For assay [11], the system named is B16. Briefly: Antitumor activity in mice against melanoma B16 cells at 1.1 uM/kg was expressed as ratio of average survival time. Format: functional, Mus musculus.
For assay [12], the system named is B16. Briefly: Antitumor activity in mice against melanoma B16 cells at 0.55 uM/kg. Format: functional, Mus musculus. In a few lines:
as §2

Assay [13] deals with B16. Briefly: Antitumor activity in mice against melanoma B16 cells at 0.55 uM/kg was expressed as ratio of average survival time. The format is functional, Mus musculus.
In assay [14] the test system is P388. Briefly: Antitumor activity in mice against leukemia P388 cells at 0.43 uM/kg. Format: functional, Mus musculus. The method, boiled down: as §2
In assay [15] the test system is P388. Briefly: Antitumor activity in mice against leukemia P388 cells at 0.85 uM/kg. Format: functional, Mus musculus. The method, boiled down: as §2
The test system of assay [16] is P388. Briefly: Antitumor activity in mice against leukemia P388 cells at 1.7 uM/kg was expressed as ratio of average survival time. The format is functional, Mus musculus. In a few lines:
as §1

Assay [17] relates to L1210. Briefly: Inhibition of incorporation of tritiated uridine in the RNA of actively growing L1210 cells. The settings on record: Mus musculus.
The test system of assay [18] is B16. Briefly: Antitumor activity in mice against melanoma B16 cells at 8.6 uM/kg was expressed as ratio of average survival time. Format: functional, Mus musculus.
The subject of assay [19] is P388. Briefly: Antitumor activity in mice against leukemia P388 cells at 8.9 uM/kg was expressed as ratio of average survival time. The format is functional, Mus musculus. The method, boiled down: as §1
The subject of assay [20] is P388. Briefly: Antitumor activity in mice against leukemia P388 cells at 8.9 uM/kg. Format: functional, Mus musculus. In a few lines: as §1
Assay [21] relates to B16. Briefly: Antitumor activity in mice against melanoma B16 cells at 34.2 uM/kg was expressed as ratio of average survival time. The format is functional, Mus musculus.
Assay [22] relates to P388. Briefly: Antitumor activity in mice against leukemia P388 cells at 17.9 survival time. The format is functional, Mus musculus. The method, boiled down:
as §1

The test system of assay [23] is B16. Briefly: Antitumor activity in mice against melanoma B16 cells at 17.1 uM/kg was expressed as ratio of average survival time. The format is functional, Mus musculus.
Assay [24] has as its system P388. Briefly: Antitumor activity in mice against leukemia P388 cells at 4.5 umol/kg was expressed as ratio of average survival time. Format: functional, Mus musculus. The method, boiled down:
as §1

Assay [25] concerns P388. Briefly: Antitumor activity in mice against leukemia P388 cells at 17.9 uM/kg. The format is functional, Mus musculus. In a few lines:
as §1

For assay [26], the system named is P388. Briefly: Antitumor activity in mice against leukemia P388 cells at 4.5 umol/kg. Format: functional, Mus musculus. The method, boiled down: as §1
The test system of assay [27] is P388. Briefly: Antitumor activity in mice against leukemia P388 cells at 0.11 umol/kg. The format is functional, Mus musculus. In a few lines:
as §2

Assay [28] deals with B16. Briefly: Antitumor activity in mice against melanoma B16 cells at 0.09 uM/kg. The format is functional, Mus musculus. The method, boiled down:
as §2

Assay [29] concerns B16. Briefly: Antitumor activity in mice against melanoma B16 cells at 0.17 umol/kg was expressed as ratio of average survival time. Format: functional, Mus musculus.
Assay [30] has as its system P388. Briefly: Antitumor activity in mice against leukemia P388 cells at 0.11 umol/kg was expressed as ratio of average survival time. Format: functional, Mus musculus. In a few lines: as §1
Assay [31] deals with P388. Briefly: Antitumor activity in mice against leukemia P388 cells at 0.05 umol/kg was expressed as ratio of average survival time. The format is functional, Mus musculus. The method, boiled down: as §1
Assay [32] has as its system B16. Briefly: Antitumor activity in mice against melanoma B16 cells at 0.16 uM/kg was expressed as ratio of average survival time. The format is functional, Mus musculus.
In assay [33] the test system is B16. Briefly: Antitumor activity in mice against melanoma B16 cells at 0.09 uM/kg was expressed as ratio of average survival time. The format is functional, Mus musculus.
Assay [34] has as its system P388. Briefly: Antitumor activity in mice against leukemia P388 cells at 0.22 umol/kg was expressed as ratio of average survival time. Format: functional, Mus musculus. In a few lines:
as §1

The subject of assay [35] is P388. Briefly: Antitumor activity in mice against leukemia P388 cells at 0.22 umol/kg. Format: functional, Mus musculus. In a few lines: as §2
In assay [36] the test system is B16. Briefly: Antitumor activity in mice against melanoma B16 cells at 0.04 uM/kg. Format: functional, Mus musculus. In a few lines:
as §2

The test system of assay [37] is B16. Briefly: Antitumor activity in mice against melanoma B16 cells at 0.04 uM/kg was expressed as ratio of average survival time. The format is functional, Mus musculus.
The test system of assay [38] is P388. Briefly: Antitumor activity in mice against leukemia P388 cells at 0.05 umol/kg. Format: functional, Mus musculus. In a few lines:
as §2

Assay [39] has as its system P388. Briefly: Antitumor activity in mice against leukemia P388 cells at 0.86 uM/kg. The format is functional, Mus musculus. In a few lines:
as §2

Assay [40] relates to P388. Briefly: Antitumor activity in mice against leukemia P388 cells at 1.7 umol/kg. Format: functional, Mus musculus. In a few lines: as §2
Assay [41] deals with P388. Briefly: Antitumor activity in mice against leukemia P388 cells at 0.21 survival time. Format: functional, Mus musculus. In a few lines: as §1
The test system of assay [42] is P388. Briefly: Antitumor activity in mice against leukemia P388 cells at 1.7 umol/kg was expressed as ratio of average survival time. The format is functional, Mus musculus. In a few lines: as §1
Assay [43] deals with P388. Briefly: Antitumor activity in mice against leukemia P388 cells at 0.86 survival time. Format: functional, Mus musculus. In a few lines:
as §1

The subject of assay [44] is P388. Briefly: Antitumor activity in mice against leukemia P388 cells at 1.4 uM/kg was expressed as ratio of average survival time. Format: functional, Mus musculus.

For the compound `COc1cccc2c1C(=O)c1c(O)c3c(c(O)c1C2=O)C[C@@](O)(C(=O)CO)C[C@@H]3O[C@H]1C[C@H](N)[C@H](O)[C@H](C)O1` [DOXORUBICIN], the T/C in assay [1] came to 197.
Consider `C[n+]1c(-c2cccc(OCCOCCOc3cccc(-c4c5cc(N)ccc5c5ccc(N)cc5[n+]4C)c3)c2)c2cc(N)ccc2c2ccc(N)cc21.[Br-].[Br-]`, for which the values for the 50% inhibitory concentration (IC50) in assay [2] and in assay [17] were 187 µM and 16 µM, respectively. Also, the T/C in assay [3] worked out at 132%; in assay [4], 127; in [5] it was 142%; in [6], 39; in assay [7] it was 142; in assay [8] it was 124%. The T/C worked out at 28 in [9]; 152% in [10]; 127% in assay [11]; 109 in assay [12]; 109% in assay [13]; 20 in [14]. Moreover, the T/C in assay [15] is given as 37; in assay [16] it was 156%.
For `COc1cccc(-c2c3cc(N)ccc3c3ccc(N)cc3[n+]2C)c1`, the IC50 amounted to 25 µM in assay [2] and 10 µM in assay [17].
For the compound `CC[n+]1c(-c2ccccc2)c2cc(N)ccc2c2ccc(N)cc21.[Cl-]`, the IC50 in [2] came to 31 µM; in [17] it was 11 µM. The T/C is reported as 108% in [18]; 150% in [19]; 18 in [20]; 135% in [21]; 149% in assay [22]; 112% in [23]. The T/C in assay [24] came to 135%; in assay [25], 24; in assay [26], 10.
With `C[n+]1c(-c2cccc(OCCCCCCCOc3cccc(-c4c5cc(N)ccc5c5ccc(N)cc5[n+]4C)c3)c2)c2cc(N)ccc2c2ccc(N)cc21.[Br-].[Br-]`, the IC50 in [2] was found to be 12 µM; in assay [17], 0.6 µM. Further, the T/C in assay [27] came out at 13; in [28], 136; in assay [29], 138%; in assay [30], 126%; in assay [31] it was 120%; in assay [32] it was 134%. Further, the T/C is 136% in assay [33]; 120% in [34]; 40 in [35]; 116 in assay [36]; 116% in [37]; 5 in assay [38].
For `C[n+]1c(-c2cccc(OCCCCCCCCCCOc3cccc(-c4c5cc(N)ccc5c5ccc(N)cc5[n+]4C)c3)c2)c2cc(N)ccc2c2ccc(N)cc21.[Cl-].[Cl-]`, the half-inhibitory concentration (IC50) in assay [2] came to 1.7 µM; in assay [17], 0.3 µM. For the same compound, the T/C in assay [39] is given as 15; in assay [40], 33; in [8] it was 156%; in assay [41], 141%; in [42], 158%; in [43], 160%.
Turning to `COc1cccc2c1C(=O)c1c(O)c3c(c(O)c1C2=O)C[C@@](O)(C(C)=O)C[C@@H]3O[C@H]1C[C@H](N)[C@H](O)[C@H](C)O1` [DAUNORUBICIN], the T/C in assay [44] worked out at 160.

The values are drawn from ChEMBL document CHEMBL1121745, “New dimeric analogues of ethidium; synthesis, interaction with DNA, and antitumor activity” (J Med Chem, 1981).
